Records with an inconclusive call do not appear.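 Rule for the calls, unless noted: active = RAM network inhibition above 8.4% in each of two replicates, 3 SD over the compound average; inconclusive = above 8.4% inhibition in only one replicate; inactive = 8.4% inhibition or less in each replicate.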
How the values were obtained:
[1] = OD615 S. cerevisiae growth inhibition, permissive medium, pilot counter-assay, permissive growth control for S. cerevisiae lifespan shortening project (AID 705;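 active = growth inhibition above 25% in both replicates, a cutoff set 3 SD above the mean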); details: OD615, 24 h, at 10 µM, active compounds read high
Procedure, shortened: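 System: Engineered DeaD yeast | Buffer or medium: SC raffinose/galactose permissive medium | Doses: 10 µM single dose, 0.25% DMSO | Times: 24 h exposure, 30 °C | Measured by: OD615 turbidity read | Read-out: Yeast growth inhibition indicated by reduced 24 h OD615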

[2] = Restrictive medium S. cerevisiae growth inhibition, OD615, pilot screen of yeast lifespan reduction project, restrictive growth control (AID 706;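 active = growth inhibition above a set limit, 3 SD over mean compound inhibition, in both replicates, cut at about 43% in these data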;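 note: modified DeaD lifespan yeast strain shifted to restrictive glucose medium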); details: OD615, 48 h, at 10 µM, active compounds read high
Procedure, shortened: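 Assay system: engineered S. cerevisiae DeaD strain; Buffer or medium: CSMM-D glucose medium; Dosing: 10 µM compound, 0.25% DMSO; Times: cell pre-growth 4 h, compound exposure 48 h, 30 °C; Detection: absorbance (optical density) measured at 615 nm.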

[3] = viability gain of MRP-1-high H69AR cells under doxorubicin, pilot screen, MRP-1 activator project, CellTiter-Glo, duplicate (AID 807;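 active = viability increase at or above a cutoff of the median across tested compounds plus 3 SD, cut at about 8.5% in these data, passing the limit was not always enough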;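 note: compound pretreatment 18-22 h then 72 h combined with doxorubicin; 0% = doxorubicin alone and 100% = vehicle without doxorubicin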); details: H69AR viability with doxorubicin, CellTiter-Glo luminescence; at 10 µM; active compounds read high
[4] = growth suppression of beta-catenin knockout HCT116, pilot screen, human colon tumor cells (AID 823;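 active = cell viability at or below a set limit in both duplicate runs, the limit being the all-compound median minus 4 SD, cut at about 23% in these data, passing the limit was not always enough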;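 note: 0% = wells killed by 20 µM Hyamine and 100% = untreated DMSO cell wells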); details: CellTiter-Glo, 60 h, at 10 µM, active compounds read low
[5] = growth suppression of PTEN-deleted HCT116, pilot screen, cell-based, HCT116 clonal line, CellTiter-Glo (AID 824;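 active = viability at or below 27.92% in each of two runs, the all-compound median minus 4 SD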;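 note: 0% = 20 µM Hyamine control and 100% = vehicle cell control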); details: 60 h, at 10 µM, active compounds read low
[6] = inhibitors of the yeast RAM network, pilot screen, dse1pr::URA3 reporter, 5-FOA selection (AID 869;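 active = inhibition over a set limit, the all-compound mean plus 3 SD, in both replicate runs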;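 note: 0% = DMSO wells with no growth and 100% = 10 µM 1-NA-PP1 with full growth; RAM network block rescues cells from 5-FOA so hits raise OD615 growth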); details: S. cerevisiae dse1pr::URA3 5-FOA growth, OD615, 2 d; at 10 µM; active compounds read high; strain carries analog-sensitive mutant Cbk1 kinase
[7] = RAM signaling pathway blockade in yeast – S. cerevisiae, Pdr1DBD-CYC8 efflux-inhibited sensitized strain, primary screen (AID 1298);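 note: 0% = DMSO untreated cells without growth and 100% = 10 µM 1-NA-PP1 full growth; higher means more yeast growth rescued from 5-FOA killing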; details: S. cerevisiae cbk1-as DSE1-URA3 strain, 5-FOA growth OD615, 2 d; at 50 µM; active compounds read high

CCCCOC(=O)Nc1ccccc1C(N)=O
inactive: growth inhibition [1] -16.1% | growth inhibition [2] -13% | viability increase [3] 0.35% | viability [4] 95.3% | viability [5] 102% | inhibition [6] 1.07% | RAM network inhibition [7] 1.72%

Cc1ccccc1-n1nc2c(c1NC(=O)c1cccc(F)c1)CS(=O)C2 (stereo unspecified)
inactive: growth inhibition [1] -8.75% | growth inhibition [2] 5.54% | viability increase [3] 0.96% | viability [4] 98.8% | viability [5] 98.5% | inhibition [6] 0.835% | RAM network inhibition [7] 7.75%

Cc1cc(C(=O)Nc2cccnc2)on1
inactive: growth inhibition [1] -5.72% | growth inhibition [2] -5.71% | viability increase [3] -1.86% | viability [4] 103% | viability [5] 93.4% | inhibition [6] 0.355% | RAM network inhibition [7] 2.08%

CCN1CCN(CC(O)COc2ccc(C(C)=O)cc2)CC1 (stereo unspecified)
inactive: growth inhibition [1] -5.8% | growth inhibition [2] -1.04% | viability increase [3] 0.34% | viability [4] 98.8% | viability [5] 100% | inhibition [6] 0.405% | RAM network inhibition [7] 0.31%

CC1(C)CC(=O)C=C(NCc2cccnc2)C1
inactive: growth inhibition [1] -4.83% | growth inhibition [2] -11.8% | viability increase [3] -1.4% | viability [4] 92.2% | viability [5] 94.9% | inhibition [6] -0.505% | RAM network inhibition [7] 1.01%

CCSc1nnc(Cc2cc(=O)[nH]c(=O)[nH]2)n1-c1ccc(F)cc1
inactive: growth inhibition [1] -5.83% | growth inhibition [2] -10.5% | viability increase [3] 0.38% | viability [4] 104% | viability [5] 100% | inhibition [6] 0.9% | RAM network inhibition [7] 1.04%

O=C(CSc1ccc2nnc(-c3cccnc3)n2n1)N1CCc2ccccc21
inactive: growth inhibition [1] -5.28% | growth inhibition [2] 4.37% | viability increase [3] -3.19% | viability [4] 103% | viability [5] 94.1% | inhibition [6] 0.845% | RAM network inhibition [7] 4.57%

O=C(Cn1cnc2c(nnn2Cc2ccc(Cl)cc2)c1=O)N1CCN(c2ccccc2)CC1
inactive: growth inhibition [1] -7.16% | growth inhibition [2] -12.6% | viability increase [3] 3.63% | viability [4] 82.3% | viability [5] 80.5% | inhibition [6] 1.98% | RAM network inhibition [7] 6.43%

COc1ccccc1N1CCN(C(CNC(=O)C2CCCCC2)c2cccnc2)CC1 (stereo unspecified)
inactive: growth inhibition [1] -3.31% | growth inhibition [2] -3.02% | viability increase [3] 1.93% | viability [4] 90.1% | viability [5] 94.4% | inhibition [6] 0.775% | RAM network inhibition [7] 3.85%

COC(=O)CCC(=O)Nc1ccc(Br)cc1
inactive: growth inhibition [1] 8.2% | growth inhibition [2] 0.895% | viability increase [3] -1.52% | viability [4] 101% | viability [5] 95.4% | inhibition [6] 1.16% | RAM network inhibition [7] 6.37%

CCOc1ccc(-n2c(SCC(=O)NCc3ccco3)nc3c(c2=O)SCC3)cc1
inactive: growth inhibition [1] -21.1% | growth inhibition [2] -19.1% | viability increase [3] -3.31% | viability [4] 95.2% | viability [5] 98.4% | inhibition [6] 3.37% | RAM network inhibition [7] 7.34%

CCCCCCn1c(SCCOC)nc2c1c(=O)[nH]c(=O)n2C
inactive: growth inhibition [1] -2.79% | growth inhibition [2] -3.65% | viability increase [3] -0.71% | viability [4] 90.2% | viability [5] 85% | inhibition [6] 1.88% | RAM network inhibition [7] 9.09%

Cc1noc(C)c1S(=O)(=O)N(CC(=O)N1CCCC1)c1ccc(C(C)C)cc1
inactive: growth inhibition [1] -1.45% | growth inhibition [2] -1.11% | viability increase [3] -5.13% | viability [4] 83.6% | viability [5] 83% | inhibition [6] 0.4% | RAM network inhibition [7] 4.43%

Cc1onc(-c2ccccc2Cl)c1C(=O)Nc1nnc(C(C)C)s1
inactive: growth inhibition [1] 1.52% | growth inhibition [2] 4.5% | viability increase [3] -1.44% | viability [4] 93.4% | viability [5] 95.7% | inhibition [6] -0.23% | RAM network inhibition [7] 4.37%

CCN(CC)C(=O)CCCOc1ccc(Cl)cc1Cl
inactive: growth inhibition [1] -2.5% | growth inhibition [2] -0.045% | viability increase [3] 0.07% | viability [4] 76.7% | viability [5] 83.9% | inhibition [6] -0.905% | RAM network inhibition [7] 0.45%

C(=N\c1nccs1)/c1cccnc1
inactive: growth inhibition [1] -7.2% | growth inhibition [2] -11.4% | viability increase [3] -0.86% | viability [4] 108% | viability [5] 100% | inhibition [6] 0.235% | RAM network inhibition [7] 2.23%

CN1C(=O)CS(=O)c2ccc(C(=O)NCCC3=CCCCC3)cc21 (stereo unspecified)
inactive: growth inhibition [1] 0.135% | growth inhibition [2] 0.3% | viability increase [3] -2.35% | viability [4] 81.3% | viability [5] 85% | inhibition [6] 0.265% | RAM network inhibition [7] 2.98%

CCCC(=O)NC(C)c1nc2ccccc2n1C(C)C (stereo unspecified)
inactive: growth inhibition [1] -10.7% | growth inhibition [2] -16.6% | viability increase [3] 0.47% | viability [4] 97.5% | viability [5] 91.2% | inhibition [6] 0.475% | RAM network inhibition [7] 2.52%
